Positions count from the first letter of the chain named.
Tests used:
Assay type in all cases: cell-based
rP2X7 K127A = target: T1, rP2X7 K127A (Rattus norvegicus, UniProt Q64663, K127A); experiment: TEVC dose response; settings: read-out: EC50 (apparent affinity), mean ± SD, triplicate
T1 sequence (Q64663 1-595 K127A): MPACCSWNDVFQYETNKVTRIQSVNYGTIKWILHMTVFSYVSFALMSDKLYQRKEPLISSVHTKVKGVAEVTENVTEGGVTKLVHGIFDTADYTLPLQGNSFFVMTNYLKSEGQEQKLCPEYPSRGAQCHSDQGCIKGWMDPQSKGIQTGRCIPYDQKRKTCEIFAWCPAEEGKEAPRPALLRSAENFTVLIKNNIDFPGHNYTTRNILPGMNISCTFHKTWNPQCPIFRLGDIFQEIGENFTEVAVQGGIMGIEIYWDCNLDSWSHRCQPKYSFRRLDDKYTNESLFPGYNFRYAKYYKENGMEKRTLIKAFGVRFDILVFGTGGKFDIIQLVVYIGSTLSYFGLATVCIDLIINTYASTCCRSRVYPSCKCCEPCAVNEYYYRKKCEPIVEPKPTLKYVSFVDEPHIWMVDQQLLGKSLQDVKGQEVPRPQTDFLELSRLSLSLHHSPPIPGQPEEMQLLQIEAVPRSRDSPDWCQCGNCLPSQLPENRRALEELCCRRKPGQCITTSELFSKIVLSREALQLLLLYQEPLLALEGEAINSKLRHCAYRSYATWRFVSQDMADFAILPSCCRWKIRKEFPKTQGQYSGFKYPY
Method in brief: (§1)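 TEVC was run on Xenopus oocytes ~20 h after injection of wild-type or mutant rP2X7 mRNA, in pH 7.4 HEPES buffer with 0.1 mM flufenamic acid. Receptors were facilitated at 100 µM before recording. Dilution series: ATP 1.5 mM–2 µM (7 points), BzATP 300–0.14 µM (8 points). Responses were normalized to the largest concentration, fitted by nonlinear regression for EC50, and averaged across triplicates (mean ± SD).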

rP2X7-R125A/I214A [1] = target: T2, rP2X7-R125A/I214A (Rattus norvegicus, UniProt Q64663, I214A/R125A); experiment: TEVC deactivation time; settings: after 100 μM ATP or 10 μM BzATP
T2 sequence (Q64663 1-595 R125A/I214A): T1 sequence (Q64663 1-595 K127A) with R125A, A127K, I214A
Method in brief: (§2)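 Xenopus oocytes injected with 50 nL of 10 ng/µL mutant rP2X7 mRNA, expressed ~20 h, clamped in pH 7.4 HEPES buffer with 0.1 mM flufenamic acid and EDTA. Currents were evoked by 100 µM ATP or 10 µM BzATP. τ is the time for current to return to 63% of baseline after agonist removal, from a one- or two-phase decay fit. Done in triplicate over first to third applications per oocyte; mean ± SD.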

rP2X7-R125A/Q143A/I214A = target: T3, rP2X7-R125A/Q143A/I214A (Rattus norvegicus, UniProt Q64663, I214A/Q143A/R125A); experiment: TEVC dose response; settings: read-out: EC50 (apparent affinity), mean ± SD, triplicate
T3 sequence (Q64663 1-595 R125A/Q143A/I214A): T1 sequence (Q64663 1-595 K127A) with R125A, A127K, Q143A, I214A

rP2X7-I214G = target: T4, rP2X7-I214G (Rattus norvegicus, UniProt Q64663, I214G); experiment: TEVC deactivation time; settings: after 100 μM ATP or 10 μM BzATP
T4 sequence (Q64663 1-595 I214G): T1 sequence (Q64663 1-595 K127A) with A127K, I214G
Method in brief: as §2

rP2X7-R125A/I214A [2] = target: T2, rP2X7-R125A/I214A; experiment: TEVC dose response; settings: read-out: EC50 (apparent affinity), mean ± SD, triplicate
Method in brief: as §1

Row | EC50 (rP2X7 K127A) [µM] | deactivation lifetime τ (rP2X7-R125A/I214A [1]) [s] | EC50 (rP2X7-R125A/Q143A/I214A) [µM] | deactivation lifetime τ (rP2X7-I214G) [s] | EC50 (rP2X7-R125A/I214A [2]) [µM] | Molecule
1 | 22 ± 3 | 3.7 ± 0.8 | 203 ± 12 | 2.9 ± 0.2 | 77 ± 10 | Nc1ncnc2c1ncn2[C@@H]1O[C@H](COP(=O)(O)OP(=O)(O)OP(=O)(O)O)[C@@H](O)[C@H]1O [ATP]
2 | 2.9 ± 0.4 | 23 ± 13 | 198 ± 60 | 8.9 ± 2.2 | 14 ± 2 | BzATP

From paper PMC11303814 (Nature Communications, 2024)
